Measurements published in paper PMC6639057 (Investigational new drugs, 2018).
“And” between values parts separate entries of the source, which are not always exact repeats. Equal values may be shown once. “Also recorded” adds a separate entry of the source. Marks after values point to notes of the source that are not given here.

What was measured:
[1] = tested on: breast cancer cell lines with TP53 loss of function mutations; details: cited from earlier work
[2] = tested on: TNBC cell lines and xenografts; details: in combination with ixabepilone; cited from earlier work
[3] = tested on: taxane- and platinum-resistant ovarian cancer; assay: Tumor response, dose-expansion ovarian cancer cohort; type: in vivo, human
[4] = Plasma pharmacokinetics; type: in vivo, human; details: for AUC(0-t): 40 mg, Mean AUC24h, 40 mg once daily, dose expansion
[5] = tested on: patients with advanced solid tumors; assay: Dose-limiting toxicities and maximum tolerated dose, dose-escalation phase; type: in vivo
[6] = tested on: castration-resistant and taxane- or cisplatin/etoposide-resistant prostate cancer; assay: Tumor response, dose-expansion CRPC cohort; type: in vivo, human
[7] = tested on: cell lines from a variety of tumor types including several that were resistant to paclitaxel; details: preclinical; cited from earlier work
[8] = tested on: advanced solid tumors; assay: Tumor response, dose-escalation cohorts; type: in vivo, human; details: for Best overall response: Complete response / Best overall response: Partial response / Best overall response: Progressive disease / Best overall response: Stable disease / Best overall response: Unable to evaluate: Central read, RECIST 1.1
Procedure, shortened: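 Adults with refractory advanced solid tumours took the drug orally once each morning on days 1–4 of 14-day cycles, fasting from 2 h predose (water only) until 1 h postdose. Doses were 1–30 mg (and 25 mg) without G-CSF, or 30–50 mg with subcutaneous G-CSF (300 or 480 µg daily). Scans were read centrally by RECIST 1.1 and locally by RECIST 1.0, with GCIG criteria for ovarian tumours.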

[9] = tested on: taxane-resistant triple-negative breast cancer; assay: Tumor response, dose-expansion TNBC cohort; type: in vivo, human
[10] = tested on: p-histone H3; details: not measured in this study; no reference given; cited from earlier work
[11] = tested on: xenografts of diverse tumor types that were resistant to either docetaxel or paclitaxel; details: mouse models; cited from earlier work
[12] = Central read, RECIST 1.1, expansion 40 mg + G-CSF, OC (n = 29)
[13] = GCIG criteria (RECIST 1.1 and CA 125), expansion 40 mg + G-CSF, OC (n = 29)
[14] = Local read, RECIST 1.0, expansion 40 mg + G-CSF, OC (n = 29)
[15] = Central read, RECIST 1.1, expansion 40 mg + G-CSF, CRPC (n = 12)
[16] = Local read, RECIST 1.0, expansion 40 mg + G-CSF, CRPC (n = 12)
[17] = escalation 30 mg + G-CSF (n = 6)
[18] = escalation 35 mg + G-CSF (n = 3)
[19] = escalation 40 mg + G-CSF (n = 11)
[20] = escalation 50 mg + G-CSF (n = 4)
[21] = escalation 1, 2, 4, 8 mg (n = 4)
[22] = Central read, RECIST 1.1, expansion 40 mg + G-CSF, TNBC (n = 14)
[23] = Local read, RECIST 1.0, expansion 40 mg + G-CSF, TNBC (n = 14)

Cc1csc(-c2nnc(Nc3ccc(Oc4ncccc4-c4ccnc(N)n4)cc3)c3ccccc23)c1 [AMG 900]
Sensitivity to AMG 900 compared with cell lines without such mutations [1]: greater sensitivity | Growth of TNBC cell lines and xenografts [2]: inhibited growth | Progression-free survival, median (80% CI) ([3]; Central read, RECIST 1.1, Kaplan-Meier, expansion 40 mg + G-CSF, OC (n = 29)): 31.7 (23.7–47.6) weeks | Best overall response: Complete response [3, 12]: 0 Patients (%) | Best overall response: Not evaluable (postbaseline scan not readable) [3, 12]: 2 (7) Patients (%) | Best overall response: Partial response [3, 12]: 3 (10) Patients (%) | Best overall response: Progressive disease [3, 12]: 3 (10) Patients (%) | Best overall response: Stable disease [3, 12]: 21 (72) Patients (%) | Best overall response: Complete response [3, 13]: 0 Patients (%) | Best overall response: Not evaluable (postbaseline scan not readable) [3, 13]: 3 (10) Patients (%) | Best overall response: Partial response [3, 13]: 7 (24) Patients (%) | Best overall response: Progressive disease [3, 13]: 3 (10) Patients (%) | Best overall response: Stable disease [3, 13]: 16 (55) Patients (%) | Partial response ([3]; GCIG criteria (RECIST 1.1 and CA 125), expansion ovarian cancer (7 of 29)): 24.1% | Objective response rate (ORR) ([3]; GCIG criteria (central read), expansion ovarian cancer, 95% CI 10.3%–43.5%): 24.1% | Progressive disease ([3]; GCIG criteria, expansion ovarian cancer (3 of 29)): 10.3% | Stable disease ([3]; GCIG criteria, expansion ovarian cancer (16 of 29)): 55.2% | Median (80% CI) PFS ([3]; Kaplan-Meier, ovarian cancer patients from dose-escalation (n = 4) and dose-expansion (n = 29)): 34.1 (31.1–not estimable) weeks | Best overall response: Complete response [3, 14]: 0 Patients (%) | Best overall response: Not evaluable (postbaseline scan not readable) [3, 14]: 2 (7) Patients (%) | Best overall response: Partial response [3, 14]: 3 (10) Patients (%) | Best overall response: Progressive disease [3, 14]: 4 (14) Patients (%) | Best overall response: Stable disease [3, 14]: 20 (69) Patients (%) | Progressive disease ([3]; RECIST 1.1, expansion ovarian cancer (3 of 29)): 10.3% | Stable disease as best response ([3]; RECIST 1.1, expansion ovarian cancer (21 of 29)): 72.4% | Median duration of response ([3]; RECIST 1.1, expansion ovarian cancer, 95% CI: 16.1–34.1): 24.1 weeks | Objective response rate (ORR) ([3]; RECIST 1.1 central read, expansion ovarian cancer, 95% CI 2.0%–28.0%): 10.3% | Partial response ([3]; RECIST 1.1 central, expansion ovarian cancer (3 of 29)): 10.3% | Duration of partial response, individual patients ([3]; by GCIG criteria, same three ovarian cancer patients): 16.1 weeks and 65.6 weeks and 74.9 weeks | Duration of partial response, individual patients ([3]; by RECIST 1.1, three ovarian cancer patients): 34.1 weeks and 24.1 weeks and 16.1 weeks | Accumulation based on AUC8h ([4]; cycle 1 day 1 to cycle 1 day 4, all dose cohorts): < 2 fold | Tmax ([4]; human, plasma, oral): 1 to 3 h | half-life ([4]; human, plasma, oral): 6 to 9 h | AUC(0-t) ([4]; human, plasma, oral, CRPC): 7700 ng·h/mL | AUC(0-t) ([4]; human, plasma, oral, TNBC): 10600 ng·h/mL | AUC(0-t) ([4]; human, plasma, oral, ovarian cancer cohort): 12900 ng·h/mL | Mean exposure (AUC24h) versus dose ([4]; oral, 1 to 50 mg): increased as the dose increased | DLTs overall ([5]; in vivo): nine DLTs were reported in eight patients | Maximum tolerated dose (MTD) and recommended phase 2 dose ([5]; with G-CSF, daily, 4 days on, 10 days off): 40 mg | Maximum tolerated dose (MTD) ([5]; with G-CSF, oral, 4 days on/10 days off): 40 mg/day | Maximum tolerated dose (MTD) ([5]; without G-CSF, daily, 4 days on, 10 days off): 25 mg | Maximum tolerated dose (MTD) ([5]; without G-CSF, oral, 4 days on/10 days off): 25 mg/day | Progression-free survival, median (80% CI) ([6]; Central read, RECIST 1.1, Kaplan-Meier, expansion 40 mg + G-CSF, CRPC (n = 12)): 32.4 (15.7–39.6) weeks | Best overall response: Complete response [6, 15]: 0 Patients (%) | Best overall response: Not evaluable (postbaseline scan not readable) [6, 15]: 2 (17) Patients (%) | Best overall response: Partial response [6, 15]: 0 Patients (%) | Best overall response: Progressive disease [6, 15]: 1 (8) Patients (%) | Best overall response: Stable disease [6, 15]: 9 (75) Patients (%) | Best overall response: Complete response [6, 16]: 0 Patients (%) | Best overall response: Not evaluable (postbaseline scan not readable) [6, 16]: 1 (8) Patients (%) | Best overall response: Partial response [6, 16]: 0 Patients (%) | Best overall response: Progressive disease [6, 16]: 3 (25) Patients (%) | Best overall response: Stable disease [6, 16]: 8 (67) Patients (%) | Objective responses ([6]; RECIST 1.1, CRPC): No objective responses | Proliferation of tumor cell lines [7]: inhibited the proliferation | Duration of stable disease, one patient with medullary thyroid cancer ([8]; 24 mg): > 3.5 years | Tumor response, one patient with clear-cell endometrial cancer ([8]; 30 mg + G-CSF): partial response per RECIST 1.0 (local read) that was not confirmed per RECIST 1.1 (central read) | Tumor response, one patient with ovarian cancer ([8]; 30 mg, RECIST 1.1 and GCIG criteria (central read)): partial response | Best overall response: Complete response ([8]; escalation 16 mg (n = 3)): 0 Patients (%) | Best overall response: Partial response ([8]; escalation 16 mg (n = 3)): 0 Patients (%) | Best overall response: Progressive disease ([8]; escalation 16 mg (n = 3)): 0 Patients (%) | Best overall response: Stable disease ([8]; escalation 16 mg (n = 3)): 2 (67) Patients (%) | Best overall response: Unable to evaluate ([8]; escalation 16 mg (n = 3)): 1 (33) Patients (%) | Best overall response: Complete response ([8]; escalation 24 mg (n = 6)): 0 Patients (%) | Best overall response: Partial response ([8]; escalation 24 mg (n = 6)): 0 Patients (%) | Best overall response: Progressive disease ([8]; escalation 24 mg (n = 6)): 1 (17) Patients (%) | Best overall response: Stable disease ([8]; escalation 24 mg (n = 6)): 5 (83) Patients (%) | Best overall response: Unable to evaluate ([8]; escalation 24 mg (n = 6)): 0 Patients (%) | Best overall response: Complete response ([8]; escalation 25 mg (n = 7)): 0 Patients (%) | Best overall response: Partial response ([8]; escalation 25 mg (n = 7)): 0 Patients (%) | Best overall response: Progressive disease ([8]; escalation 25 mg (n = 7)): 1 (14) Patients (%) | Best overall response: Stable disease ([8]; escalation 25 mg (n = 7)): 4 (57) Patients (%) | Best overall response: Unable to evaluate ([8]; escalation 25 mg (n = 7)): 2 (29) Patients (%) | Best overall response: Complete response ([8]; escalation 30 mg (n = 6)): 0 Patients (%) | Best overall response: Progressive disease ([8]; escalation 30 mg (n = 6)): 1 (17) Patients (%) | Best overall response: Stable disease ([8]; escalation 30 mg (n = 6)): 3 (50) Patients (%) | Best overall response: Unable to evaluate ([8]; escalation 30 mg (n = 6)): 1 (17) Patients (%) | Best overall response: Partial response ([8]; escalation 30 mg (n = 6), patient also had a response by GCIG CA 125 criteria): 1 (17)^b Patients (%) | Best overall response: Complete response [8, 17]: 0 Patients (%) | Best overall response: Partial response [8, 17]: 0 Patients (%) | Best overall response: Progressive disease [8, 17]: 3 (50) Patients (%) | Best overall response: Stable disease [8, 17]: 3 (50) Patients (%) | Best overall response: Unable to evaluate [8, 17]: 0 Patients (%) | Best overall response: Complete response [8, 18]: 0 Patients (%) | Best overall response: Partial response [8, 18]: 0 Patients (%) | Best overall response: Progressive disease [8, 18]: 2 (67) Patients (%) | Best overall response: Stable disease [8, 18]: 1 (33) Patients (%) | Best overall response: Unable to evaluate [8, 18]: 0 Patients (%) | Best overall response: Complete response [8, 19]: 0 Patients (%) | Best overall response: Partial response [8, 19]: 0 Patients (%) | Best overall response: Progressive disease [8, 19]: 2 (18) Patients (%) | Best overall response: Stable disease [8, 19]: 7 (64) Patients (%) | Best overall response: Unable to evaluate [8, 19]: 2 (18) Patients (%) | Best overall response: Complete response [8, 20]: 0 Patients (%) | Best overall response: Partial response [8, 20]: 0 Patients (%) | Best overall response: Progressive disease [8, 20]: 0 Patients (%) | Best overall response: Stable disease [8, 20]: 2 (50) Patients (%) | Best overall response: Unable to evaluate [8, 20]: 2 (50) Patients (%) | Best overall response: Complete response [8, 21]: 0 Patients (%) | Best overall response: Partial response [8, 21]: 0 Patients (%) | Best overall response: Progressive disease [8, 21]: 2 (50) Patients (%) | Best overall response: Stable disease [8, 21]: 2 (50) Patients (%) | Best overall response: Unable to evaluate [8, 21]: 0 Patients (%) | Progressive disease ([8]; dose-escalation phase (12 patients of 50)): 24% | Stable disease (best response) ([8]; dose-escalation phase, RECIST 1.1 (29 patients of 50)): 58% | Tumor response, one patient with TNBC ([9]; 40 mg + G-CSF, RECIST 1.0 (local read)): partial response per RECIST 1.0 (local read) that was not confirmed per RECIST 1.1 (central read) | Progression-free survival, median (80% CI) ([9]; Central read, RECIST 1.1, Kaplan-Meier, expansion 40 mg + G-CSF, TNBC (n = 14)): 7.6 (4.1–23.6) weeks | Best overall response: Complete response [9, 22]: 0 Patients (%) | Best overall response: Not evaluable (postbaseline scan not readable) [9, 22]: 3 (21) Patients (%) | Best overall response: Partial response [9, 22]: 0 Patients (%) | Best overall response: Progressive disease [9, 22]: 4 (29) Patients (%) | Best overall response: Stable disease [9, 22]: 7 (50) Patients (%) | Best overall response: Complete response [9, 23]: 0 Patients (%) | Best overall response: Not evaluable (postbaseline scan not readable) [9, 23]: 3 (21) Patients (%) | Best overall response: Partial response [9, 23]: 1 (7) Patients (%) | Best overall response: Progressive disease [9, 23]: 5 (36) Patients (%) | Best overall response: Stable disease [9, 23]: 5 (36) Patients (%) | Objective responses ([9]; RECIST 1.1 (central read), TNBC): No objective responses; also recorded: No patients with TNBC had an objective response | Died or had progressive disease ([9]; RECIST 1.1 (central read), TNBC (7 of 14)): 50.0% | Stable disease as best overall tumor response ([9]; RECIST 1.1, TNBC (7 of 14)): 50.0% | 50% inhibitory concentration for the in vivo inhibition of p-histone H3 [10]: 273 ng/mL | Growth of xenografts [11]: inhibited growth
